Reference: ChEMBL document CHEMBL3352404, “Lower homologues of ahpatinin, aspartic protease inhibitors, from a marine Streptomyces sp” (J Nat Prod, 2014)
pIC50: −log10 of the molar value. Starred links: 1 amine or outer side, 2 acyl side, 3 side chain; linkers in the order of their positions; H or OH if unused. Non-standard residues stand in square brackets, D forms with d. Residues, ends and D or L forms follow the SMILES beside them. *: point of attachment. Ahppa(3S,4S) = O=C(C[C@H](O)[C@H](Cc1ccccc1)N[*:1])[*:2]; Sta = CC(C)C[C@H](N)[C@@H](O)CC(=O)O; Isobutyryl = CC(C)C(=O)*; Propionyl = CCC(=O)*

Key:
[1] = Inhibition of porcine gastric mucosa pepsin using MOCAc-Ala-Pro-Ala-Lys-Phe-Phe-Arg-Leu-Lys (Dnp)-NH2 as substrate after 20 mins by fluorescence assay; parameters: species or system Sus scrofa
In short: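 Test solution in MeOH was diluted into 0.1 M ammonium formate buffer pH 3.0. Pepsin solution (1 μg/mL in the buffer) was added, then 10 μM fluorogenic substrate solution (pre-mixing level). The mixture was incubated 30 °C for 20 min. Released MOCAc-Ala-Pro-Ala-Lys-Phe was read by fluorescence, excitation 328 nm, emission 393 nm.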

[2] = target: Cathepsin B (Bos taurus, UniProt P07688); assay: Inhibition of bovine spleen cathepsin B using Z-Arg-Arg-AMC as substrate after 30 mins by fluorescence assay
In short: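 Enzyme stock 1 unit/mL in 50 mM MES pH 6.0 with 0.1% Brij-35, diluted 100-fold in the same buffer before use. Test sample was mixed with diluted enzyme and 25 μM Z-Arg-Arg-AMC (substrate solution in DMSO, pre-mixing level) and incubated 37 °C for 30 min. Released AMC was read by fluorescence, excitation 345 nm, emission 440 nm.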

pIC50 [1] | pIC50 [2] | SMILES
7.96 | 4.77 | CC(=O)N[C@H](C(=O)N[C@H](C(=O)N[C@@H](CC(C)C)[C@@H](O)CC(=O)N[C@@H](C)C(=O)N[C@@H](CC(C)C)[C@@H](O)CC(=O)O)C(C)C)C(C)C [ACETYLPEPSTATIN]
– | 4.54 | CC(C)C[C@H](NC(=O)[C@H](C)NC(=O)C[C@H](O)[C@H](CC(C)C)NC(=O)[C@@H](NC(=O)[C@@H](NC(=O)C(C)C)C(C)C)C(C)C)[C@@H](O)CC(=O)O (Isobutyryl-VV[Sta]A[Sta]-OH)
7.74 | 5.00 | CCC(=O)N[C@H](C(=O)N[C@H](C(=O)N[C@@H](CC(C)C)[C@@H](O)CC(=O)N[C@@H](C)C(=O)N[C@@H](CC(C)C)[C@@H](O)CC(=O)O)C(C)C)C(C)C (Propionyl-VV[Sta]A[Sta]-OH)

The remaining lines, values behind:

SMILES | pIC50 [1] | pIC50 [2]
CCC(=O)N[C@H](C(=O)N[C@H](C(=O)N[C@@H](CC(C)C)[C@@H](O)CC(=O)N[C@@H](C)C(=O)N[C@@H](Cc1ccccc1)[C@@H](O)CC(=O)O)C(C)C)C(C)C (Propionyl-VV[Sta]A-{Ahppa(3S,4S)}) | 7.30 | 4.60
CC(C)C[C@H](NC(=O)[C@@H](NC(=O)[C@@H](NC(=O)C(C)C)C(C)C)C(C)C)[C@@H](O)CC(=O)N[C@@H](C)C(=O)N[C@@H](Cc1ccccc1)[C@@H](O)CC(=O)O (Isobutyryl-VV[Sta]A-{Ahppa(3S,4S)}) | – | 4.59
CC(=O)N[C@H](C(=O)N[C@H](C(=O)N[C@@H](CC(C)C)[C@@H](O)CC(=O)N[C@@H](C)C(=O)N[C@@H](Cc1ccccc1)[C@@H](O)CC(=O)O)C(C)C)C(C)C (Ac-VV[Sta]A-{Ahppa(3S,4S)}) | 7.96 | 4.82
